In PMC10739677 (Chembiochem : a European journal of chemical biology, 2023):

Tests used:
[1] = biological target: T1, GCL (pure human recombinant GCLC and GCLM) (Homo sapiens, UniProt P48506+P48507); experiment: GCL functional assay; format: biochemical
T1 sequence (P48507 1-274): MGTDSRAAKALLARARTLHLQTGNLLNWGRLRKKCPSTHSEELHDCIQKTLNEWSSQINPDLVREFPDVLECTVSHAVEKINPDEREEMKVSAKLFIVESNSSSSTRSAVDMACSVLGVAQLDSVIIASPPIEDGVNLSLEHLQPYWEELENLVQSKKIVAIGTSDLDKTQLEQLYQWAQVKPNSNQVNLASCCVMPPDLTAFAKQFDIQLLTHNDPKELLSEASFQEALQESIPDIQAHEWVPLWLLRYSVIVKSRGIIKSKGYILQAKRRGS
T1 sequence (P48506 1-637): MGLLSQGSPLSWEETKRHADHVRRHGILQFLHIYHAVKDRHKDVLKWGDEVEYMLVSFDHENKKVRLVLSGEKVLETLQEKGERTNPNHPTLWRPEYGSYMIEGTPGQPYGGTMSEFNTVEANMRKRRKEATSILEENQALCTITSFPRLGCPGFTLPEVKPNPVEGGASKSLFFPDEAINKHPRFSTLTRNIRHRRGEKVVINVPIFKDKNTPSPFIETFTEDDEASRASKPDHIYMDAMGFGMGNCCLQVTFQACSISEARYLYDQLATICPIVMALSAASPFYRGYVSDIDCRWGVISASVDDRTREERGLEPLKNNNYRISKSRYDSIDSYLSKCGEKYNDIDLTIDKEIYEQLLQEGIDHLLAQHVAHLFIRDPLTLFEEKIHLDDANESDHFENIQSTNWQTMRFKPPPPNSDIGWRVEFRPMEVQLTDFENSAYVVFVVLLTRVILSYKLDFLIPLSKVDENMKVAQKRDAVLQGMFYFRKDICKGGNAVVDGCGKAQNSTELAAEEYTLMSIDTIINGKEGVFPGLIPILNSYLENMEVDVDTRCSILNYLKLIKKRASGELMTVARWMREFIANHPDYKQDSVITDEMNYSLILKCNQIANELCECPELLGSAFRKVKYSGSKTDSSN

[2] = test system: A2780 ARID1A-negative ovarian cancer cells; experiment: Cell viability by Hoechst staining, A2780; format: cell-based, human; conditions: Hoechst staining at 24 hr
In short: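 A2780 cells seeded at 6,000/well in 96-well plates and left to adhere overnight, then dosed with test compound or DMSO vehicle for 24 hr. Fixed and stained with 10% formalin plus Hoechst 33342 for 15 min in the dark at room temperature, then washed three times with PBS before fluorescence reading. Expressed as percentage of DMSO control, mean ± sem, n=6 biologically independent replicates.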

[3] = test system: RMG-1 ARID1A-positive ovarian cancer cells; experiment: Cell viability by Hoechst staining, RMG-1; format: cell-based, human; conditions: Hoechst staining at 24 hr
[4] = test system: GSH levels in A2780 cells; experiment: LC-MS/MS quantification of GSH levels, A2780; format: cell-based, human; conditions: SRM LC-MS/MS 4hr post treatment
[5] = test system: GSH levels in RMG-1 cells; experiment: LC-MS/MS quantification of GSH levels, RMG-1; format: cell-based, human; conditions: SRM LC-MS/MS 4hr post treatment
[6] = biological target: T2, GCLM C114 (pure human GCLM and GCLC) (Homo sapiens, UniProt P48507); experiment: LC-MS/MS analysis of EN25 adduct on GCL complex; format: binding; conditions: EN25 50 μM, 30 min at 37°C; tryptic digest LC-MS/MS
T2 sequence (P48507 1-274): T1 sequence (P48507 1-274)
T2 sequence (P48506 1-637 partner): T1 sequence (P48506 1-637)

pure human GCLM protein = biological target: T3, pure human GCLM protein (Homo sapiens, UniProt P48507); experiment: Gel-based ABPP; format: binding
T3 sequence (P48507 1-274): T1 sequence (P48507 1-274)
In short: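 Pure recombinant human GCLM (0.1 μg in 50 μL PBS) treated for 30 min at 37 °C with alkyne probe (10–100 μM final) or DMSO. In the competition format, protein is first preincubated with test compound for 30 min at 37 °C, then labelled with probe (50 μM final) for 2 h at 37 °C. Rhodamine-azide (1 μM final) appended by CuAAC, then reducing SDS-PAGE and in-gel fluorescence; silver stain confirms loading.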

[7] = test system: cysteines within proteins in A2780 cells; experiment: isoTOP-ABPP cysteine chemoproteomic profiling; format: cell-based, human; conditions: A2780 cells treated 90 min; IA-alkyne 100 μM
siGCLM A2780 cells = experiment: Cell viability after GCLM knockdown; format: cell-based, human; conditions: siGCLM vs siControl A2780, 24 hr treatment, Hoechst staining
A2780 cells = experiment: Ferrostatin rescue experiment; format: cell-based, human; conditions: Ferrostatin-1 2 μM with EN25 50μM, A2780, 48 hr, Hoechst staining

| Compound | IC50 [1] [µM] | cell viability impairment [2] | cell viability impairment [3] | GSH levels [4] | GSH levels [5] | site of covalent modification on GCL complex [6] | competition of EN25-alkyne labeling of GCLM (pure human GCLM protein; pre-incubation 30 min at 37°C, then EN25-alkyne 50 μM for 2 h) | proteome-wide selectivity: potential off-targets [7] | cell viability impairment upon GCLM knockdown (siGCLM A2780 cells) | covalent labeling of GCLM (pure human GCLM protein; in-gel fluorescence after CuAAC with rhodamine-azide) | rescue of EN25-mediated cell viability impairment (A2780 cells) |
| --- | --- | --- | --- | --- | --- | --- | --- | --- | --- | --- | --- |
| C=CC(=O)NCc1ccc(C(=O)Nc2ccc(Sc3ccc(C)c(C)c3)cc2)cc1 [EN25] | 16 | more sensitive A2780 cancer cell line | RMG-1 cancer cells showed resistance to EN25-mediated cell viability impairments | significantly lowered GSH levels in A2780 cancer cells | no changes observed in RMG-1 cells | selective and covalent EN25 modification of C114 on GCLM | dose-responsive competition of this labeling by EN25 | nine potential off-targets of EN25 out of >5000 cysteines | GCLM knockdown with siRNA conferred hypersensitivity to EN25-mediated cell viability impairments | – | – |
| C#CCOc1ccc(-c2ccc(CNC(=O)c3ccc(CNC(=O)C=C)cc3)cc2)cc1 [EN25-alkyne] | 3.6 | – | – | – | – | – | – | – | – | showed covalent labeling of GCLM | – |
| CCOC(=O)c1ccc(NC2CCCCC2)c(N)c1 [ferrostatin, Ferrostatin-1] | – | – | – | – | – | – | – | – | – | – | attenuated the cell viability impairments conferred by EN25 treatment |
